Consider 37 sequences from the array DNA melting data of Ke et al. (doi:10.1101/2024.01.08.574731).

A short description of data set [1]: folding enthalpy; higher = less favourable; fluorescence melt of hairpins on a sequencing array, two-state fit. The settings on record: sodium 0.088 M. The gist of the method:
(§1)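 Folding enthalpy and melting temperature come from bootstrapped two-state fits to Cy3 fluorescence of library hairpins carrying annealed Cy3 and quencher oligos on a sequenced MiSeq flow cell. Imaging was done in 50 mM Na-HEPES pH 8.0, 25 mM NaCl, stepping by 2.5 °C up to 60 °C, and signals were normalised to pre-quench Cy3 and to control constructs. Results of four replicates were combined by inverse variance, and fitted temperatures were raised by 9.35 °C to match UV melts.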

The nature of data set [2]: melting temperature; fluorescence melt of hairpins on a sequencing array, two-state fit, raised by 9.35 °C to match UV melts. The settings on record: sodium 0.088 M. The gist of the method: as §1

On to GGTTATCGAAAGATGACC (((.(((....))).))), for which the folding enthalpy in data set [1] was -48.6 kcal/mol. Besides, the Tm in data set [2] stood at 51.7 °C.
Turning to GGTTATGGAAACACAACC ((((.((....)).)))), the folding enthalpy in data set [1] is -24.6 kcal/mol. For the same sequence, the Tm in data set [2] came out at 33.8 °C.
The like results for GGTTATGGAAACATAACC (((((((....))))))) were, in that order, -41.1 kcal/mol and 55.6 °C.
For GGTTCAGGAAACTGGATC (.(.(((....))).).), in that order: -10.2 kcal/mol and 30 °C.
The like results for GGTTCCCCGAAAGGGACC (((..(((....)))))) were, in that order, -17.9 kcal/mol and 45 °C.
For GGTTCCCGAAAGGGGACC (((.(((....))).))), the folding enthalpy in data set [1] is -30.8 kcal/mol. In addition, in data set [2], the Tm was 67.6 °C.
For GGTTCCGAAAGGAGAACC ((((((....)))..))), the folding enthalpy in data set [1] was -24.5 kcal/mol. Also, the Tm in data set [2] was determined as 45.1 °C.
The like results for GGTTCCGGAAACGAAACC ((((.((....)).)))) were, in that order, -24.8 kcal/mol and 42.9 °C.
Turning to GGTTCCGGAAACGGAGTC (..((((....))))..), in data set [1], the folding enthalpy was -11.7 kcal/mol. Further, in data set [2], the Tm was 34.1 °C.
On to GGTTCCGGAAACGGGATC (.(.(((....))).).), for which the folding enthalpy in data set [1] was -19.4 kcal/mol. Further, the Tm in data set [2] was determined as 39.9 °C.
For GGTTCCTCGAAAGAGACC (((..(((....)))))), the folding enthalpy in data set [1] was -10.1 kcal/mol. Further, the Tm in data set [2] stood at 25.8 °C.
The like results for GGTTCGGGAAACCGAACC (((((((....))))))) were, in that order, -38.2 kcal/mol and 69.2 °C.
For GGTTCGGGAAACCGAGTC (..((((....))))..), in that order: -13.1 kcal/mol and 36.5 °C.
For GGTTCTGGAAACAGAATC (.(((((....))))).), in that order: -34.2 kcal/mol and 45 °C.
In the case of GGTTCTGGAAACAGAGCC ((.((((....)))).)), the folding enthalpy in data set [1] was -30.5 kcal/mol. Further, in data set [2], the Tm was 50.6 °C.
As for GGTTCTGGAAACAGGACC (((.(((....))).))), in data set [1], the folding enthalpy was -45.3 kcal/mol. Further, the Tm in data set [2] turned out to be 50.6 °C.
The like results for GGTTCTTCGAAAGAAACC (((..(((....)))))) were, in that order, -13.4 kcal/mol and 29.1 °C.
With GGTTGACGAAAGTCTACC (((.(((....))).))), in data set [1], the folding enthalpy was -33.1 kcal/mol. Besides, the Tm in data set [2] was found to be 53.8 °C.
As for GGTTGAGGAAACTTGACC (((..((....))..))), the folding enthalpy in data set [1] was -14.6 kcal/mol. In data set [2], the Tm is 32.1 °C.
Regarding GGTTGCCCGAAAGGGACC (((..(((....)))))), the folding enthalpy in data set [1] is -11.5 kcal/mol. Further, the Tm in data set [2] was determined as 37.9 °C.
The like results for GGTTGCGAAAGCAAAACC ((((((....)))..))) were, in that order, -19.5 kcal/mol and 48.9 °C.
As to GGTTGCGAAAGCAATACC ((((((....)))..))), the folding enthalpy in data set [1] was -13.3 kcal/mol. Also, the Tm in data set [2] came out at 42.9 °C.
The like results for GGTTGCGAAAGCACAACC ((((((....)))..))) were, in that order, -19.6 kcal/mol and 44.2 °C.
For GGTTGCGGAAACGCGATC (.(.(((....))).).), in that order: -19.7 kcal/mol and 41.7 °C.
For GGTTGCGGAAACGTAGCC ((.(.((....)).).)), the folding enthalpy in data set [1] is -27.3 kcal/mol. In addition, in data set [2], the Tm amounted to 40.2 °C.
Take GGTTGCGGAAACGTGACC (((..((....))..))): the folding enthalpy in data set [1] is -32.2 kcal/mol. Besides, the Tm in data set [2] came to 48.8 °C.
In the case of GGTTGGCCGAAAGGCACC (((..(((....)))))), the folding enthalpy in data set [1] was -12.8 kcal/mol. Further, in data set [2], the Tm worked out at 41.4 °C.
For GGTTGGCGAAAGCCGACC (((.(((....))).))), in that order: -29.3 kcal/mol and 69.3 °C.
For GGTTGGGGAAACCCAACC (((((((....))))))), in that order: -36.8 kcal/mol and 66.4 °C.
For GGTTGGGGAAACCCAGCC ((.((((....)))).)), in that order: -42.9 kcal/mol and 53.7 °C.
For GGTTGGGGAAACTCAGCC ((.((.(....).)).)), in data set [1], the folding enthalpy was -30.7 kcal/mol. For the same sequence, the Tm in data set [2] came to 36.1 °C.
For the sequence GGTTGTCGAAAGACGACC (((.(((....))).))), in data set [1], the folding enthalpy was -39.9 kcal/mol. The Tm in data set [2] is 58.8 °C.
The like results for GGTTGTCGAAAGACTACC (((.(((....))).))) were, in that order, -46 kcal/mol and 52 °C.
For the sequence GGTTTACGAAAGTACACC (((.(((....))).))), in data set [1], the folding enthalpy is -28.3 kcal/mol. Besides, the Tm in data set [2] was 45.2 °C.
For GGTTTCGAAAGAACGACC ((((((....)))..))), in that order: -14.4 kcal/mol and 29.6 °C.
GGTTTCGAAAGAACTACC ((((((....)))..))): in data set [1], the folding enthalpy is -10.1 kcal/mol. In data set [2], the Tm was determined as 29.4 °C.
With GGTTTCGAAAGAAGAACC ((((((....)))..))), the folding enthalpy in data set [1] is -18.3 kcal/mol. Moreover, the Tm in data set [2] came out at 31.5 °C.
